# Published values pooled from the literature.
# Lines come from different studies, so protocols differ.
SMILES,target or system,assay,system,setting,measurement,result
CC(C)/N=c1\cc2n(-c3ccc(Cl)cc3)c3ccccc3nc-2cc1Nc1ccc(Cl)cc1,Mycobacterium avium,microbial growth,ATCC700898,,MIC,0.06 µM
CN(Cc1ccc(C2(C(F)(F)F)CC2)cc1)Cc1cccc2ccccc12,Trichophyton rubrum,"microbial growth, disc diffusion",ATCC28188,"0.256 µg/mL, 6 days",inhibition zone,≥ 55 mm
O/N=c1\cc2n(-c3ccc(Cl)cc3)c3ccccc3nc-2cc1Nc1ccc(Cl)cc1,Mycobacterium avium,microbial growth,ATCC700898,,MIC,1.88 µM
O=C(c1ccc(Oc2cccc(-c3ccccc3)c2)c([N+](=O)[O-])c1)C(Cl)Cl,NCI-H1975,"cell growth or viability, MTT",,2.5 µM,inhibition,98.1%
Nc1nc(N)c(OCCCOc2ccccc2CCC(=O)O)c(-c2ccncc2)n1,Mycobacterium avium,"microbial growth, resazurin",,,MIC,0.6 µg/mL
C=CC(=O)NC1CCN(c2ncc3ncnc(Nc4ccc(Oc5ccc6c(c5)ncn6C)c(C)c4)c3n2)CC1,HCC1428,cell growth or viability,,,EC50,7.04 µM
O=C(CO/N=c1\cc2n(-c3ccc(Cl)cc3)c3ccccc3nc-2cc1Nc1ccc(Cl)cc1)NCc1ccc(C(F)(F)F)cc1,Mycobacterium avium,microbial growth,ATCC700898,,MIC,> 30 µM
COc1cccc2c1C(=O)c1c(O)c3c(c(O)c1C2=O)C[C@@](O)(C(=O)CO)C[C@@H]3O[C@H]1C[C@H](N)[C@H](O)[C@H](C)O1,NCI-H1975,"cell growth or viability, MTT",,2.5 µM,inhibition,97.7%
CCOC(=O)CNC(=O)CO/N=c1\cc2n(-c3ccc(Cl)cc3)c3ccccc3nc-2cc1Nc1ccc(Cl)cc1,Mycobacterium avium,microbial growth,ATCC700898,,MIC,1.88 µM
O=C(c1ccc(Oc2ccc3oc(=O)ccc3c2)c([N+](=O)[O-])c1)C(Cl)Cl,NCI-H1975,"cell growth or viability, MTT",,2.5 µM,inhibition,61.6%
CO/N=c1\cc2n(-c3ccc(Cl)cc3)c3ccccc3nc-2cc1Nc1ccc(Cl)cc1,Mycobacterium avium,microbial growth,,clinical isolate,MIC,> 30 µM
Nc1nc(N)c(OCCCOc2ccccc2CCC(=O)O)c(-c2ccccc2C(F)(F)F)n1,Mycobacterium avium,"microbial growth, resazurin",,,MIC,3.6 µg/mL
CC(=O)Nc1ccc(Oc2ccc(C(=O)C(Cl)Cl)cc2[N+](=O)[O-])cc1Cl,NCI-H1975,"cell growth or viability, MTT",,2.5 µM,inhibition,96.5%
Nc1nc(N)c(OCCCOc2ccccc2CCC(=O)O)c(C2CCNCC2)n1,Mycobacterium avium,"microbial growth, resazurin",,,MIC,6.2 µg/mL
O=C(c1ccc(Oc2ccc3c(c2)OCO3)c([N+](=O)[O-])c1)C(Cl)Cl,NCI-H1975,"cell growth or viability, MTT",,2.5 µM,inhibition,97.3%
CN(Cc1ccc(C(C)(C)C)cc1)Cc1cccc2ccccc12,Trichophyton rubrum,"microbial growth, disc diffusion",ATCC28188,"0.064 µg/mL, 6 days",inhibition zone,≥ 55 mm
O=C(CO/N=c1\cc2n(-c3ccc(Cl)cc3)c3ccccc3nc-2cc1Nc1ccc(Cl)cc1)NCc1ccc2c(c1)CCO2,Mycobacterium avium,microbial growth,ATCC700898,,MIC,1.88 µM
CC(=O)OCCCOc1ccc(C(=O)C(Cl)Cl)cc1[N+](=O)[O-],NCI-H1975,"cell growth or viability, MTT",,2.5 µM,inhibition,78.2%
